Assay results published in ChEMBL document CHEMBL1129682, “(S)-(-)-4-[4-[2-(isochroman-1-yl)ethyl]-piperazin-1-yl] benzenesulfonamide, a selective dopamine D4 antagonist” (J Med Chem, 1996).

What follows are molecules tested against T1, 5-hydroxytryptamine receptor 1A (Rattus norvegicus, UniProt P19327) (assay: Binding affinity of [3H]-8-OH-DPAT towards 5-hydroxytryptamine 1A receptor in cloned mammalian receptor expressed in cultured cells or from rat whole brain.).
T1 sequence (P19327 whole entry): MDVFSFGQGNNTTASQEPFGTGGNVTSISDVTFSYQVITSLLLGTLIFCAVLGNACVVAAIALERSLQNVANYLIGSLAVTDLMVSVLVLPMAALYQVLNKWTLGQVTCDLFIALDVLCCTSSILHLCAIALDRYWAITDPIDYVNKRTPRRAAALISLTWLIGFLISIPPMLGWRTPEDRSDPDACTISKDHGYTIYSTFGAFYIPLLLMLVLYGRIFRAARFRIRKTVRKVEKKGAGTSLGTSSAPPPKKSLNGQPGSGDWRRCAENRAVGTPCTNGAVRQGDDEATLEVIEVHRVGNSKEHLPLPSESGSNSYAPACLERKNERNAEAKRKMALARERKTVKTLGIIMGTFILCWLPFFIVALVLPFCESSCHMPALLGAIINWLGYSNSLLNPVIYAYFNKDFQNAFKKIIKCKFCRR
Assay type: cell-based
Summary of the method: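 Radioligand displacement with [3H]-8-OH-DPAT on membranes from cloned mammalian 5-HT1A receptor expressed in cultured cells.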

Row | Ki | SMILES
1 | 0.49 µM | COc1ccc(N2CCN(CC[C@@H]3OCCc4ccccc43)CC2)cc1
2 | 0.093 µM | COc1cc2c(cc1OC)C(CCN1CCN(c3ccc(F)cc3)CC1)OCC2 (stereo unspecified)

Row | SMILES | Ki
3 | NS(=O)(=O)c1ccc(N2CCN(CC[C@H]3OCCc4ccccc43)CC2)cc1 | 2.4 µM

Each molecule was assayed against Serotonin 2 (5-HT2) receptor (Rattus norvegicus, UniProt P30994+P08909+P14842) (assay: Binding affinity of [3H]ketanserin towards 5-hydroxytryptamine 2 receptor in cloned mammalian receptor expressed in cultured cells or from rat whole brain.).
Assay type: cell-based

Row | Ki | SMILES
4 | 0.028 µM | COc1ccc(N2CCN(CC[C@@H]3OCCc4ccccc43)CC2)cc1
5 | 0.0021 µM | COc1cc2c(cc1OC)C(CCN1CCN(c3ccc(F)cc3)CC1)OCC2 (stereo unspecified)

What follows are molecules tested against Adrenergic receptor alpha-1 (Rattus norvegicus) (UniProt P15823+P23944+P43140) (assay: […] against binding of [3H]prazosin to cloned mammalian Alpha-1 adrenergic receptor expressed in cultured cells or from rat whole brain […]).
Assay type: cell-based

Row | inhibition | SMILES
6 | 20% | COc1ccc(N2CCN(CC[C@@H]3OCCc4ccccc43)CC2)cc1
7 | 100% | COc1cc2c(cc1OC)C(CCN1CCN(c3ccc(F)cc3)CC1)OCC2 (stereo unspecified)

Row | SMILES | inhibition
8 | NS(=O)(=O)c1ccc(N2CCN(CC[C@H]3OCCc4ccccc43)CC2)cc1 | 41%

The molecules below were run against T2, D(4) dopamine receptor (Rattus norvegicus, UniProt P30729) (assay: Binding affinity of [3H]spiperone towards Dopamine receptor D4 expressed in cultured cells or from rat whole brain.).
T2 sequence (P30729 whole entry): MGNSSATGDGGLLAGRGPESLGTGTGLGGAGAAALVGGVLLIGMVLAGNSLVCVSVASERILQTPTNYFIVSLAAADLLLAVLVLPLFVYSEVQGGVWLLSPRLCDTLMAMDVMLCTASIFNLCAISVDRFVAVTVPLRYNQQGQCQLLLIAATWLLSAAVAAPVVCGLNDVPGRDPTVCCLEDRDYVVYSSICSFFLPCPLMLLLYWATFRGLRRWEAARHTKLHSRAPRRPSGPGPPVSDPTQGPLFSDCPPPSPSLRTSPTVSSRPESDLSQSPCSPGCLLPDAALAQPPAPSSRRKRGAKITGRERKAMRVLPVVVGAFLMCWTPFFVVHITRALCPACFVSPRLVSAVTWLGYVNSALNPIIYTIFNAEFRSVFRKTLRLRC
Assay type: cell-based

Row | Ki | SMILES
9 | 0.0022 µM | COc1ccc(N2CCN(CC[C@@H]3OCCc4ccccc43)CC2)cc1
10 | 0.024 µM | COc1cc2c(cc1OC)C(CCN1CCN(c3ccc(F)cc3)CC1)OCC2 (stereo unspecified)

Row | SMILES | Ki
11 | NS(=O)(=O)c1ccc(N2CCN(CC[C@H]3OCCc4ccccc43)CC2)cc1 | 0.1 µM

Each molecule was assayed against D(3) dopamine receptor (Rattus norvegicus, UniProt P19020) (assay: Binding affinity of [3H]spiperone towards Dopamine receptor D3 in cloned mammalian receptor expressed in cultured cells or from rat whole brain.).
Sequence of D(3) dopamine receptor (P19020 whole entry): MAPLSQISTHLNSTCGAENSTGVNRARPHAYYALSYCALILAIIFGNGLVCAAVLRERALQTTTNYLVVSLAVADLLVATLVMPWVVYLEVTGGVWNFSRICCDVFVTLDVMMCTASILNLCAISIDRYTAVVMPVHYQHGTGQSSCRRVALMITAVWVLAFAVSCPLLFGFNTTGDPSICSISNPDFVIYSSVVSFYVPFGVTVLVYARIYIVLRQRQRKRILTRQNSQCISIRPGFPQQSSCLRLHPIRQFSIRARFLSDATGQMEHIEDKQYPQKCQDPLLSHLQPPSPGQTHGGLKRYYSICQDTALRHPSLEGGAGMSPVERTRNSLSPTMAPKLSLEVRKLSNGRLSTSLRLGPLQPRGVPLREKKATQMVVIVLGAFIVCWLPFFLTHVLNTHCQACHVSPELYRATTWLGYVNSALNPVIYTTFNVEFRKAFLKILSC
Assay type: cell-based
Summary of the method: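 Radioligand displacement on membranes from cloned mammalian receptors expressed in cultured cells. D1 used [3H]SCH23390 and D3 used [3H]spiperone.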

Row | SMILES | Ki
12 | COc1ccc(N2CCN(CC[C@@H]3OCCc4ccccc43)CC2)cc1 | 1.3 µM
13 | NS(=O)(=O)c1ccc(N2CCN(CC[C@H]3OCCc4ccccc43)CC2)cc1 | 2.9 µM

These molecules were tested against T3, D(2) dopamine receptor (Rattus norvegicus, UniProt P61169) (assay: Binding affinity of [3H]U-86170 towards Dopamine receptor D2 in cloned mammalian receptor expressed in cultured cells or from rat whole brain).
T3 sequence (P61169 whole entry): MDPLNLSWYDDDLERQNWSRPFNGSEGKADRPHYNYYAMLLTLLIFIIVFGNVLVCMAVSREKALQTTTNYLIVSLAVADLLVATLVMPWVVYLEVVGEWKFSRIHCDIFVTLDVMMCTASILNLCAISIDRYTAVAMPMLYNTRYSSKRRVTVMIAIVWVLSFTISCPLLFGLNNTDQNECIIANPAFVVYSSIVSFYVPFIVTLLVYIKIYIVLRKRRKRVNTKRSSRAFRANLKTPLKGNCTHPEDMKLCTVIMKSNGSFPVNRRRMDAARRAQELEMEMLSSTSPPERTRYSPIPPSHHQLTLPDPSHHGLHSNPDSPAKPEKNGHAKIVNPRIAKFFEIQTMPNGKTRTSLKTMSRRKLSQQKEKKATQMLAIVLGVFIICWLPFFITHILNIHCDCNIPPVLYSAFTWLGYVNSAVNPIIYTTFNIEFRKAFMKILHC
Assay type: cell-based

Row | SMILES | Ki
14 | NS(=O)(=O)c1ccc(N2CCN(CC[C@H]3OCCc4ccccc43)CC2)cc1 | 5.6 µM
15 | COc1cc2c(cc1OC)C(CCN1CCN(c3ccc(F)cc3)CC1)OCC2 (stereo unspecified) | 0.4 µM

These molecules were tested against D(1A) dopamine receptor (Rattus norvegicus, UniProt P18901) (assay: Binding affinity of [3H]SCH-23,390 towards Dopamine receptor D1 in cloned mammalian receptor expressed in cultured cells or from rat whole brain.).
Sequence of D(1A) dopamine receptor (P18901 whole entry): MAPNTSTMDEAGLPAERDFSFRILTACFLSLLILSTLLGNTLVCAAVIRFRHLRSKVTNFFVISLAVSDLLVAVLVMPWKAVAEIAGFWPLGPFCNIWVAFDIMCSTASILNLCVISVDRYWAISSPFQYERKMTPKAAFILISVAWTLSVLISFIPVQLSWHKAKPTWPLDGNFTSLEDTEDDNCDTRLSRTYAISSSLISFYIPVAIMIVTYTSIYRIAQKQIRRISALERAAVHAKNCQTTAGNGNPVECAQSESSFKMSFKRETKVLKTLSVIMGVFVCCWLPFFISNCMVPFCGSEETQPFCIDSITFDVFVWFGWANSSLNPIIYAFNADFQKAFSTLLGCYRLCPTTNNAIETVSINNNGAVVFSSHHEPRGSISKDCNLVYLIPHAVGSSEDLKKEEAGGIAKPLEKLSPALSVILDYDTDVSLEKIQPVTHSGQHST
Assay type: cell-based

Row | Ki | SMILES
16 | > 2.4 µM | COc1ccc(N2CCN(CC[C@@H]3OCCc4ccccc43)CC2)cc1
17 | 0.026 µM | COc1cc2c(cc1OC)C(CCN1CCN(c3ccc(F)cc3)CC1)OCC2 (stereo unspecified)

These molecules were tested against T3, D(2) dopamine receptor (assay: Binding affinity to rat Dopamine receptor D2 expressed in CHO cells was determined using [3H]U-86170 as radioligand).

Row | Ki | SMILES
18 | 0.79 µM | COc1ccc(N2CCN(CC[C@@H]3OCCc4ccccc43)CC2)cc1

Each molecule was assayed against Adrenergic receptor alpha-2 (Rattus norvegicus) (UniProt P22086+P19328+P22909) (assay: […] against binding of [3H]clonidine to cloned mammalian Alpha-2 adrenergic receptor expressed in cultured cells or from rat whole brain at 1 uM).

Row | inhibition | SMILES
19 | 9% | COc1ccc(N2CCN(CC[C@@H]3OCCc4ccccc43)CC2)cc1
20 | 75% | COc1cc2c(cc1OC)C(CCN1CCN(c3ccc(F)cc3)CC1)OCC2 (stereo unspecified)

Row | SMILES | inhibition
21 | NS(=O)(=O)c1ccc(N2CCN(CC[C@H]3OCCc4ccccc43)CC2)cc1 | 15%
